Assay results reported in ChEMBL document CHEMBL5385970, “Design, synthesis, and evaluation of novel ferrostatin derivatives for the prevention of HG-induced VEC ferroptosis” (RSC Med Chem, 2024).
Converted amounts (≈) assume the structure as drawn. The source made the active and inactive calls. The rule behind the calls is not given here.

How the values were obtained:
[1] = Antioxidant activity assessed as DPPH radical scavenging activity incubated for 30 mins; format: functional
Procedure, shortened: (§1)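 DPPH at 100 μM in ethanol (180 μL) mixed with compound in DMSO (20 μL), giving 50 μM final compound. Kept 30 min in the dark at room temperature, then A517 read to obtain DPPH clearance. For IC50, a concentration gradient of compound was tested and the curve fitted.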

[2] = Kinetic solubility of compound in PBS buffer at pH7.4 incubated for; format: physicochemical; conditions: pH 7.4, read-out: Kinetic_solubility
Procedure, shortened: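 DMSO stocks ([…]) were diluted 4 μL into 196 μL of 10 mM PBS pH 7.4, giving final concentrations of 3.13–200 μM. Plate shaken for 10 s and incubated 2 h at 37 °C. Solubility taken as the highest concentration with no measurable turbidity.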

[3] = Antioxidant activity assessed as DPPH radical scavenging activity at 50 uM incubated for 30 mins relative to control; format: functional; procedure, shortened: as §1
HUVEC [4] = assay: Cytotoxicity against human HUVEC cells assessed as reduction in erastin-induced cell survival at 10 uM measured for 24 hrs by SRB assay; format: toxicity, cell-based
Procedure, shortened: (§2)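 HUVECs (gelatin-coated dishes, M199 with 20% bovine serum and FGF2, 37 °C, 5% CO2) seeded in 96-well plates and incubated overnight. Treated 24 h with 10 μM erastin alone or with compound (10 μM, or a range of concentrations). Cells fixed with TCA, stained with 0.4% SRB in 1% acetic acid, dissolved in 10 mM Tris pH 10.5, A540 read. Survival computed relative to blank and untreated control. At least three separate experiments.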

HUVEC [5] = assay: Anti-ferroptotic activity against Erastin-induced ferroptosis in human HUVEC cells assessed as cell viability incubated for 24 hrs by SRB assay; format: functional, cell-based; procedure, shortened: as §2
HUVEC [6] = assay: Cytotoxicity against human HUVEC cells assessed as high glucose-induced cell survival at 10 uM measured for 24 hrs by SRB assay; format: toxicity, cell-based
Procedure, shortened: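 HUVECs in M199 with 20% bovine serum and FGF2, plated in 96-well plates, incubated overnight. Exposed to 30 mM high glucose alone or with 10 μM compound for 24 h. Viability by SRB (TCA fixation, 0.4% SRB stain, Tris pH 10.5 solubilisation, A540). Survival expressed relative to blank and untreated control. n = 3.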

[7] = Microsomal stability in human liver microsome assessed as parent compound remaining measured after 60 mins in absence of NADPH by LC-MS/MS analysis; format: ADME; conditions: liver microsomes, read-out: Stability
Procedure, shortened: (§3)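 Compound at 1 μM final was incubated at 37 °C with liver microsomes (human, rat or mouse) in pH 7.4 buffer, with and without NADPH. Verapamil served as reference. Samples taken at 0–60 min and quenched in acetonitrile with tolbutamide internal standard. Analysed by LC-MS/MS on a C18 column with a water/acetonitrile 0.1% TFA gradient. Parent remaining reported at 60 min; T1/2 also derived.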

[8] = Microsomal stability in rat liver microsome assessed as parent compound remaining measured after 60 mins in absence of NADPH by LC-MS/MS analysis; format: ADME; conditions: liver microsomes, read-out: Stability; procedure, shortened: as §3
[9] = Microsomal stability in mouse liver microsome assessed as parent compound remaining measured after 60 mins in absence of NADPH by LC-MS/MS analysis; format: ADME; conditions: liver microsomes, read-out: Stability; procedure, shortened: as §3
[10] = Microsomal stability in human liver microsome assessed as parent compound remaining measured after 60 mins in presence of NADPH by LC-MS/MS analysis; format: ADME; conditions: liver microsomes, read-out: Stability; procedure, shortened: as §3
[11] = Microsomal stability in rat liver microsome assessed as parent compound remaining measured after 60 mins in presence of NADPH by LC-MS/MS analysis; format: ADME; conditions: liver microsomes, read-out: Stability; procedure, shortened: as §3
[12] = Microsomal stability in mouse liver microsome assessed as parent compound remaining measured after 60 mins in presence of NADPH by LC-MS/MS analysis; format: ADME; conditions: liver microsomes, read-out: Stability; procedure, shortened: as §3
[13] = Microsomal stability in human liver microsome assessed as half life measured upto 60 mins by LC-MS/MS analysis; format: ADME; conditions: liver microsomes
[14] = Microsomal stability in rat liver microsome assessed as half life measured upto 60 mins by LC-MS/MS analysis; format: ADME; conditions: liver microsomes
[15] = Microsomal stability in mouse liver microsome assessed as half life measured upto 60 mins by LC-MS/MS analysis; format: ADME; conditions: liver microsomes
HUVEC [16] = assay: Cytotoxicity against human HUVEC cells assessed as reduction in cell viability at 10 uM measured for 24 hrs by SRB assay; format: toxicity, cell-based
Procedure, shortened: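 HUVECs were grown on gelatin-coated dishes in M199 with 20% bovine serum and 10 IU/mL FGF2 at 37 °C, 5% CO2. Cells were seeded in 96-well plates, incubated overnight, then exposed to compound for 24 h. They were TCA-fixed, stained for 10 min with 0.4% SRB in 1% acetic acid, and dissolved in 10 mM Tris (pH 10.5). A540 survival was calculated relative to blank and control, from at least three experiments.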

HUVEC [17] = assay: Induction of mitochondrial damage in high glucose-induced human HUVEC cells assessed as increase in monomer formation at 10 uM incubated for 24 hrs by JC-1 staining based flow cytometry analysis; format: functional, cell-based
HUVEC [18] = assay: Upregulation of GPX4 expression in high glucose-induced human HUVEC cells at 10 uM incubated for 24 hrs by Western blot analysis; format: functional, cell-based
Procedure, shortened: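 HUVECs exposed 24 h to 30 mM high glucose and 10 μM compound, then lysed in RIPA. Protein by BCA; 15 μg per lane run on 12% SDS-PAGE and blotted to PVDF. Probed with anti-GPX4 (1:1000) and anti-β-actin (1:5000) overnight at 4 °C, detected by ECL, and quantified by densitometry. Untreated cells normalized to 1; n = 3.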

HUVEC [19] = assay: Anti-ferroptotic activity against human HUVEC cells assessed as decrease in intracellular ferrous ion level at 10 uM incubated for 24 hrs by ferroOrange probe based analysis; format: functional, cell-based
Procedure, shortened: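 After 24 h with 30 mM high glucose and 10 μM compound, HUVECs were washed three times in serum-free medium. Loaded with 1 μM FerroOrange for 30 min at 37 °C, 5% CO2, then imaged by fluorescence microscopy. Ferrous ion signal quantified relative to untreated control set to 1; n = 3.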

HUVEC [20] = assay: Anti-ferroptotic activity against human HUVEC cells assessed as decrease in LPO level at 10 uM incubated for 24 hrs; format: functional, cell-based
Procedure, shortened: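 HUVECs given 30 mM high glucose plus 10 μM compound for 24 h. Cells collected, extracted and sonicated on ice (3 s on, 7 s off, 3 min total), then spun 8000 × g for 10 min at 4 °C. LPO measured in the supernatant with a kit. Values relative to untreated cells set to 1; n = 3.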

HUVEC [21] = assay: Anti-ferroptotic activity against human HUVEC cells assessed as decrease in MDA level at 10 uM incubated for 24 hrs; format: functional, cell-based
Procedure, shortened: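 Cells were HUVECs under 30 mM high glucose with 10 μM compound, 24 h. Lysed in Western/IP lysis buffer and spun 10 000 × g for 10 min. MDA measured by kit in the supernatant and normalized to mg protein. Expressed relative to untreated control set to 1; n = 3.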

HUVEC [22] = assay: Inhibition of ROS accumulation in high glucose-induced human HUVEC cells at 10 uM incubated for 24 hrs by DCF-DA staining based fluorescence microscopic analysis

| Compound | IC50 [1] [µM] | solubility kinetic [2] [µM] | Activity [3] [%] | Activity (HUVEC [4]) | EC50 (HUVEC [5]) [µM] | Activity (HUVEC [6]) | also measured |
| --- | --- | --- | --- | --- | --- | --- | --- |
| CCOC(=O)c1ccc(NC2CCCCC2)c(NCc2ccccc2)c1 | 46.8 | 6.2 (≈ 2.19 µg/mL) | 56.4 |  |  |  |  |
| O=C(N/N=C/c1ccc(Br)cc1)c1ccc(NC2CCCCC2)c(NCc2ccccc2)c1 |  |  |  | Non-Toxic |  |  |  |
| O=C(N/N=C/c1ccc(O)cc1)c1ccc(NC2CCCCC2)c(NCc2ccccc2)c1 | 56.8 | 28.6 (≈ 12.7 µg/mL) | 53.3 | Non-Toxic | 0.79 | Non-Toxic |  |
| O=C(N/N=C/c1ccc(N2CCCC2)cc1)c1ccc(NC2CCCCC2)c(NCc2ccccc2)c1 |  |  |  | Non-Toxic |  |  |  |
| N#Cc1ccc(/C=N/NC(=O)c2ccc(NC3CCCCC3)c(NCc3ccccc3)c2)cc1 |  |  |  | Toxic |  |  |  |
| O=C(N/N=C/c1cccc(O)c1O)c1ccc(NC2CCCCC2)c(NCc2ccccc2)c1 |  |  |  | Toxic |  |  |  |
| O=C(N/N=C/c1ccc(Cl)c(Cl)c1)c1ccc(NC2CCCCC2)c(NCc2ccccc2)c1 |  |  |  | Non-Toxic |  |  |  |
| O=C(N/N=C/c1ccccc1OCc1ccccc1)c1ccc(NC2CCCCC2)c(NCc2ccccc2)c1 |  |  |  | Toxic |  |  |  |
| O=C(N/N=C/c1ccc([N+](=O)[O-])cc1)c1ccc(NC2CCCCC2)c(NCc2ccccc2)c1 |  |  |  | Non-Toxic |  |  |  |
| O=C(N/N=C/c1ccc(F)c(Br)c1)c1ccc(NC2CCCCC2)c(NCc2ccccc2)c1 |  |  |  | Non-Toxic |  |  |  |
| O=C(N/N=C/c1cccc(OCc2ccccc2)c1)c1ccc(NC2CCCCC2)c(NCc2ccccc2)c1 | 59.2 | 20 (≈ 10.7 µg/mL) | 52.2 | Non-Toxic | 0.68 | Non-Toxic |  |
| O=C(N/N=C/c1ccc(F)c([N+](=O)[O-])c1)c1ccc(NC2CCCCC2)c(NCc2ccccc2)c1 |  |  |  | Toxic |  |  |  |
| O=C(N/N=C/c1ccc(Cl)cc1)c1ccc(NC2CCCCC2)c(NCc2ccccc2)c1 | 46.8 | 28.6 (≈ 13.2 µg/mL) | 53.4 | Non-Toxic | 0.73 | Non-Toxic |  |
| CN(C)c1ccc(/C=N/NC(=O)c2ccc(NC3CCCCC3)c(NCc3ccccc3)c2)cc1 |  |  |  | Non-Toxic |  |  |  |
| CCOC(=O)c1ccc(NC2CCCCC2)c(N)c1 | 54.3 | > 200 | 52.5 |  | 0.6 | Non-Toxic | remaining at 1 h [7]: 6%; remaining at 1 h [8]: 4%; remaining at 1 h [9]: 5%; remaining at 1 h [10]: 7.6%; remaining at 1 h [11]: 6.1%; remaining at 1 h [12]: 6.6%; half-life [13]: 16.8 min; half-life [14]: 18.4 min; half-life [15]: 2.7 min |
| CCOc1ccccc1-n1c(C(C)N2CCN(C(=O)COc3ccc(Cl)cc3)CC2)nc2ccccc2c1=O (stereo not drawn) [ERASTIN] |  |  |  |  |  |  | Activity (HUVEC [16]): 75% |
| COc1cc(/C=N/NC(=O)c2ccc(NC3CCCCC3)c(NCc3ccccc3)c2)cc(OC)c1 |  |  |  | Non-Toxic |  |  |  |
| O=C(N/N=C/c1cccc([N+](=O)[O-])c1)c1ccc(NC2CCCCC2)c(NCc2ccccc2)c1 | 45.9 | 20 (≈ 9.43 µg/mL) | 53.3 | Non-Toxic | 0.69 | Non-Toxic |  |
| O=C(N/N=C/c1ccccc1)c1ccc(NC2CCCCC2)c(NCc2ccccc2)c1 |  |  |  | Non-Toxic |  |  |  |
| O=C(N/N=C/c1ccc(OCc2ccccc2)cc1)c1ccc(NC2CCCCC2)c(NCc2ccccc2)c1 | 38.1 | 20 (≈ 10.7 µg/mL) | 65.9 | Non-Toxic | 0.5 | Non-Toxic | Activity (HUVEC [17]): Active; Activity (HUVEC [18]): Active; Activity (HUVEC [19]): Active; Activity (HUVEC [20]): Active; Activity (HUVEC [21]): Active; remaining at 1 h [7]: 105%; remaining at 1 h [8]: 110%; remaining at 1 h [9]: 38%; remaining at 1 h [10]: 0.6%; remaining at 1 h [11]: 1%; remaining at 1 h [12]: 1%; half-life [13]: 4.9 min; half-life [14]: 9.1 min; half-life [15]: 9 min; Activity (HUVEC [22]): Active |
| N#Cc1cccc(/C=N/NC(=O)c2ccc(NC3CCCCC3)c(NCc3ccccc3)c2)c1 | 38.6 | 22.2 (≈ 10 µg/mL) | 59.6 | Non-Toxic | 0.61 | Non-Toxic |  |
| COc1ccccc1/C=N/NC(=O)c1ccc(NC2CCCCC2)c(NCc2ccccc2)c1 | 54.5 | 25 (≈ 11.4 µg/mL) | 57.4 | Non-Toxic | 0.65 | Non-Toxic |  |
| COc1ccc(/C=N/NC(=O)c2ccc(NC3CCCCC3)c(NCc3ccccc3)c2)c(O)c1 |  |  |  | Non-Toxic |  |  |  |
